Results gathered from unrelated publications.
Each line is one published result; the experiments were not run side by side. ≈ marks a conversion by molar mass, not a printed value.
Organism: Nakaseomyces glabratus

| Structure (SMILES) | test | test system | setting | endpoint | value |
| --- | --- | --- | --- | --- | --- |
| O=C(O)c1nc2ccccc2c(=O)n1Cc1cn(-c2cccc(F)c2)nn1 | microbial growth, broth dilution | ATCC90030 | 24 h | IC50 | 262 µg/mL (≈ 717 µM) |
| COc1cc(C(C)(C)C#Cc2c(C)nc(N)nc2N)cc(OC)c1OC | microbial growth, resazurin |  |  | MIC | 178 µg/mL (≈ 499 µM) |
| CCCCCCCCCCCCCN1CCNCC1 | microbial growth, broth dilution | ATCC2001 | 48 h | MIC | 0.48 µg/mL (≈ 1.79 µM) |
| OC(Cn1cncn1)(Cn1cncn1)c1ccc(F)cc1F | microbial growth, broth dilution |  | 24 h | MIC90 | 16 µg/mL (≈ 52.2 µM) |
| CN1CCNCC1 | microbial growth, broth dilution | ATCC2001 | 48 h | MIC | > 31.3 µg/mL |
| CCCCCCCOc1c(OC)cc(NC(C)CCCN)c2nc(C(C)(C)C)cc(C)c12 (stereo not drawn) | microbial growth | ATCC90030 |  | IC50 | 4.3 µg/mL (≈ 9.69 µM) |
| CCCCCN1CCN(CC(O)(Cn2cncn2)c2ccc(F)cc2F)CC1 (stereo not drawn) | microbial growth, broth dilution | ATCC2001 | 48 h | MIC | > 31.3 µg/mL |
| C[C@@H]1[C@H](O)[C@@H](C)/C=C/C=C/C=C/C=C/C=C/C=C/C=C/[C@H](O[C@@H]2O[C@H](C)[C@@H](O)[C@H](N)[C@@H]2O)C[C@@H]2O[C@](O)(C[C@@H](O)C[C@@H](O)[C@H](O)CC[C@@H](O)C[C@@H](O)CC(=O)O[C@H]1C)C[C@H](O)[C@H]2C(=O)O | microbial killing | ATCC90030 |  | MFC | 1.25 µg/mL (≈ 1.35 µM) |
| CCCCCCCCCCCCCCN1CCOCC1 | microbial growth, broth dilution | ATCC2001 | 48 h | MIC | > 31.3 µg/mL |
| CCCCCCOc1c(OC)cc(NC(C)CCCN)c2nc(C(C)(C)C)ccc12 (stereo not drawn) | microbial killing | ATCC90030 |  | MFC | 20 µg/mL (≈ 48.1 µM) |
| Cc1cccc(-n2cc(Cn3c(C(=O)O)nc4ccccc4c3=O)nn2)c1 | microbial growth, broth dilution | ATCC90030 | 24 h | IC50 | 245 µg/mL (≈ 677 µM) |
| CCCCCCOc1c(OC)cc(NC(C)CCCNC(=O)C(N)Cc2cnc[nH]2)c2nc(C(C)(C)C)ccc12 (stereo not drawn) | microbial growth, broth dilution | ATCC90030 |  | MIC | 20 µg/mL (≈ 36.2 µM) |
| O=C(O)c1nc2ccccc2c(=O)n1Cc1cn(-c2ccc(Cl)cc2)nn1 | microbial growth, broth dilution | ATCC90030 | 24 h | IC50 | 517 µg/mL (≈ 1350 µM) |
| CCCCCOc1c(OC)cc(NC(C)CCCNC(=O)C(N)Cc2ccccc2)c2nc(C(C)(C)C)ccc12 (stereo not drawn) | microbial growth | ATCC90030 |  | IC50 | 10.9 µg/mL (≈ 20 µM) |
| O=C(O)c1nc2ccccc2c(=O)n1Cc1cn(-c2cccc([N+](=O)[O-])c2)nn1 | microbial growth, broth dilution | ATCC90030 | 24 h | IC50 | 487 µg/mL (≈ 1240 µM) |
| C#CCCCCCCCCC=CCC(O)CC(O)CO (stereo not drawn) | microbial growth, broth dilution | ATCC90030 |  | IC50 | > 8 µg/mL |
| OC(Cn1cncn1)(Cn1cncn1)c1ccc(F)cc1F | microbial killing | ATCC2001 |  | MFC | > 64 µg/mL |
| CC[C@H](C)C[C@H](C)CCCCCCCCC(=O)N[C@H]1C[C@@H](O)[C@@H](NCCN)NC(=O)[C@@H]2[C@@H](O)CCN2C(=O)[C@H]([C@H](O)CCN)NC(=O)[C@H]([C@H](O)[C@@H](O)c2ccc(O)cc2)NC(=O)[C@@H]2C[C@@H](O)CN2C(=O)[C@H]([C@@H](C)O)NC1=O | microbial growth, broth dilution | ATCC2001 | 48 h | MIC | 0.06 µg/mL (≈ 0.0549 µM) |
| CCCCCOc1c(OC)cc(NC(C)CCCNC(=O)C(N)CCCNC(=N)N)c2nc(C(C)(C)C)ccc12 (stereo not drawn) | microbial killing | ATCC90030 |  | MFC | 20 µg/mL (≈ 35.9 µM) |
| CCOC(=O)c1nc2ccccc2c(=O)n1Cc1cn(-c2cccc([N+](=O)[O-])c2)nn1 | microbial growth, broth dilution | ATCC90030 | 24 h | IC50 | 354 µg/mL (≈ 842 µM) |
| CCCCCN1CCNCC1 | microbial growth, broth dilution | ATCC2001 | 48 h | MIC | > 31.3 µg/mL |
| COc1ccccc1-n1cc(Cn2c(C(=O)O)nc3ccccc3c2=O)nn1 | microbial growth, broth dilution | ATCC90030 | 24 h | IC50 | 29.4 µg/mL (≈ 77.9 µM) |
| CCCCCCCCCCCCN1CCNCC1 | microbial growth, broth dilution | ATCC2001 | 48 h | MIC | 1.95 µg/mL (≈ 7.66 µM) |
| CCOC(=O)c1nc2ccccc2c(=O)n1Cc1cn(-c2ccccc2F)nn1 | microbial growth, broth dilution | ATCC90030 | 24 h | IC50 | 245 µg/mL (≈ 622 µM) |
| CCCCCCCCCCN1CCN(CC(O)(Cn2cncn2)c2ccc(F)cc2F)CC1 (stereo not drawn) | microbial growth, broth dilution | ATCC2001 | 48 h | MIC | > 31.3 µg/mL |
| CCCCCCCCOc1c(OC)cc(NC(C)CCCN)c2nc(C(C)(C)C)ccc12 (stereo not drawn) | microbial growth | ATCC90030 |  | IC50 | 6.19 µg/mL (≈ 14 µM) |
| CCOC(=O)c1nc2ccccc2c(=O)n1Cc1cn(-c2ccccc2)nn1 | microbial growth, broth dilution | ATCC90030 | 24 h | IC50 | 182 µg/mL (≈ 484 µM) |
